One series relates to NRK-49F. Nature of the series: Inhibition of TGF-beta-induced collagen accumulation in rat NRK-49F cells at 10 uM incubated for 2 days by PSR staining based microscopic analysis relative to control. The format is functional. As to conditions: 48 h, time 2 day. Summed up: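 NRK-49F cells were grown 3 days in DMEM with 5% FBS, then 2 days in DMEM with 1% ITS. Next came 2 days with TGF-β 5 ng/ml plus or minus compound 10 µM. Cells were fixed in 4% paraformaldehyde and stained 4 h with 0.1% Picrosirius Red, then rinsed with acetic acid. Dye was eluted with 0.1 M NaOH and OD read at 540 nm. Inhibition = […] ×100%, in triplicate.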

A short description of series [1]: Cytotoxicity against rat NRK-49F cells assessed as cell survival rate at 10 uM incubated for 72 hrs by MTT assay. The following applies: read-out: Activity. The format is cell-based. Summed up: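 NRK-49F cells were seeded at 0.5×10^5 cells/ml, cultured overnight, then exposed to compound 10 µM for 72 h. MTT was added and incubated 4 h, formazan dissolved in DMSO and absorbance read. Survival = (treated − zero)/(blank − zero) A ×100%, done in triplicate.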
A general note: Tetrazolium dyes change colour on reduction, which living cells bring about.

Broadly, the inhibition is the drop in the measured response relative to a control, in per cent.

The molecule `O=C(CNC1CCOCC1)Nc1ccc(Nc2cc(=O)[nH]c3ccccc23)cc1` came in with an inhibition at 10 µM in the series with NRK-49F of 50%. For the same molecule, the viability at 72 h, 10 µM in series [1] was 83.5%.
On to `CN(C)C1CCN(CC(=O)Nc2ccc(Sc3cc(=O)[nH]c4ccccc34)cc2)CC1`, for which the inhibition at 10 µM in the series on NRK-49F was found to be 51.1%. For the same molecule, the viability at 72 h, 10 µM in series [1] amounted to 80.3%.
Turning to `O=C(CN1CCNCC1)Nc1ccc(Oc2cc(=O)[nH]c3ccccc23)c(F)c1`, in the series with NRK-49F, the inhibition at 10 µM was determined as 60.3%. The viability at 72 h, 10 µM in series [1] turned out to be 93.3%.
The like results for `CN1CCN(CC(=O)Nc2ccc(Oc3cc(=O)[nH]c4ccccc34)cc2)CC1` were, in that order, 43.7% and 80.2%.
Consider `CCN1CCN(CC(=O)Nc2ccc(Oc3cc(=O)[nH]c4ccccc34)cc2)CC1`, for which 10 µM produced 41.7% inhibition with NRK-49F. The viability at 72 h, 10 µM in series [1] was determined as 91.7%.
Molecule `O=C(CN1CCN(C(=O)C2CC2)CC1)Nc1ccc(Oc2ccc3[nH]c(=O)ccc3c2)c(F)c1` yielded an inhibition at 10 µM with NRK-49F of 34.6%. Also, in series [1], the viability at 72 h, 10 µM was 95.2%.
Taken in the same sequence, the figures for `CN(C)C1CCN(CC(=O)Nc2ccc(Oc3cc(=O)[nH]c4ccccc34)cc2)CC1` were 43.9% and 81.2%.
`O=C(CN1CCNCC1)Nc1ccc(Oc2cc(=O)[nH]c3ccccc23)cc1` had an inhibition at 10 µM in the series on NRK-49F of 58.1%. The viability at 72 h, 10 µM in series [1] was 95.1%.
`CC(=O)N1CCN(CC(=O)Nc2ccc(Nc3cc(=O)[nH]c4ccccc34)cc2)CC1`: the inhibition at 10 µM in the series on NRK-49F was found to be 39%. Moreover, in series [1], the viability at 72 h, 10 µM was 72.5%.
In the series with NRK-49F, `O=C(CN1CCCC1)Nc1ccc(Oc2cc(=O)[nH]c3ccccc23)cc1` yielded an inhibition at 10 µM of 68%. Besides, the viability at 72 h, 10 µM in series [1] is 82.2%.
`CN(C)C1CCN(CC(=O)Nc2ccc(Oc3cc(=O)[nH]c4ccccc34)c(F)c2)CC1` came in with an inhibition at 10 µM in the series on NRK-49F of 60.7%. For the same molecule, the viability at 72 h, 10 µM in series [1] turned out to be 98.6%.
Molecule `CC(=O)N1CCN(CC(=O)Nc2ccc(Oc3cc(=O)[nH]c4ccccc34)c(F)c2)CC1` came in with an inhibition at 10 µM in the series with NRK-49F of 42.7%. Besides, the viability at 72 h, 10 µM in series [1] is 108%.
In the case of `CC(C)(C)N1CCN(CC(=O)Nc2ccc(Oc3cc(=O)[nH]c4ccccc34)cc2)CC1`, the inhibition at 10 µM with NRK-49F was found to be 73.2%. Further, in series [1], the viability at 72 h, 10 µM was 92.7%.
As for `CC(C)(C)OC(=O)N1CCN(CC(=O)Nc2ccc(Sc3cc(=O)[nH]c4ccccc34)cc2)CC1`, testing at 10 µM in the series on NRK-49F gave an inhibition of 72.4%. Moreover, in series [1], the viability at 72 h, 10 µM stood at 71.2%.
Taken in the same sequence, the figures for `O=C(CN1CCCCC1)Nc1ccc(Oc2cc(=O)[nH]c3ccccc23)cc1` were 27.4% and 78.5%.
In the case of `CCNCC(=O)Nc1ccc(Nc2cc(=O)[nH]c3ccccc23)cc1`, the inhibition at 10 µM in the series with NRK-49F turned out to be 28.7%. The viability at 72 h, 10 µM in series [1] worked out at 83.7%.
In the case of `O=C(CN1CCOCC1)Nc1ccc(Nc2cc(=O)[nH]c3ccccc23)cc1`, the inhibition at 10 µM with NRK-49F came to 40.9%. Moreover, the viability at 72 h, 10 µM in series [1] was determined as 81.9%.
Consider `CC(=O)N1CCN(CC(=O)Nc2ccc(Oc3cc(=O)[nH]c4ccccc34)cc2)CC1`, for which the inhibition at 10 µM in the series on NRK-49F stood at 50%. Besides, the viability at 72 h, 10 µM in series [1] was determined as 96.3%.
With `CC(C)(C)OC(=O)N1CCN(CC(=O)Nc2ccc(Oc3ccc4ccc(=O)[nH]c4c3)c(F)c2)CC1`, in the series with NRK-49F, 10 µM produced 76.4% inhibition. The viability at 72 h, 10 µM in series [1] amounted to 89.7%.
The like results for `CCN1CCN(CC(=O)Nc2ccc(Nc3cc(=O)[nH]c4ccccc34)cc2)CC1` were, in that order, 46% and 64.8%.
In turn, `O=C(CNC1CCOCC1)Nc1ccc(Sc2cc(=O)[nH]c3ccccc23)cc1` showed an inhibition at 10 µM in the series with NRK-49F of 53%. The viability at 72 h, 10 µM in series [1] came out at 83.9%.
Taken in the same sequence, the figures for `CN1CCN(CC(=O)Nc2ccc(Nc3cc(=O)[nH]c4ccccc34)cc2)CC1` were 38.9% and 78%.
Regarding `CC(C)(C)OC(=O)N1CCN(CC(=O)Nc2ccc(Nc3cc(=O)[nH]c4ccccc34)cc2)CC1`, at 10 µM the inhibition in the series with NRK-49F was 73.3%. Further, the viability at 72 h, 10 µM in series [1] was determined as 67.5%.
In the case of `CN1CCN(CC(=O)Nc2ccc(Sc3cc(=O)[nH]c4ccccc34)cc2)CC1`, the inhibition at 10 µM in the series with NRK-49F stood at 40%. In series [1], the viability at 72 h, 10 µM was found to be 86.7%.
In turn, `O=C(CN1CCOCC1)Nc1ccc(Oc2cc(=O)[nH]c3ccccc23)c(F)c1` displayed an inhibition at 10 µM in the series with NRK-49F of 47.3%. Also, the viability at 72 h, 10 µM in series [1] was found to be 90.8%.
Taken in the same sequence, the figures for `CCNCC(=O)Nc1ccc(Oc2cc(=O)[nH]c3ccccc23)c(F)c1` were 50.6% and 99.3%.
For `O=C(CN1CCOCC1)Nc1ccc(Sc2cc(=O)[nH]c3ccccc23)cc1`, the inhibition at 10 µM with NRK-49F stood at 53.4%. The viability at 72 h, 10 µM in series [1] was determined as 77.4%.
The molecule `CC1CCN(CC(=O)Nc2ccc(Oc3cc(=O)[nH]c4ccccc34)cc2)CC1` returned an inhibition at 10 µM in the series with NRK-49F of 31.5%. For the same molecule, the viability at 72 h, 10 µM in series [1] was 79.9%.
Taken in the same sequence, the figures for `O=C(CN1CCCCC1)Nc1ccc(Sc2cc(=O)[nH]c3ccccc23)cc1` were 28.4% and 93.5%.
As for `CCN(CC)CC(=O)Nc1ccc(Nc2cc(=O)[nH]c3ccccc23)cc1`, at 10 µM the inhibition in the series on NRK-49F was 44.2%. Besides, the viability at 72 h, 10 µM in series [1] turned out to be 82.6%.
For the molecule `O=C(CN1CCCC1)Nc1ccc(Nc2cc(=O)[nH]c3ccccc23)cc1`, testing at 10 µM in the series on NRK-49F gave an inhibition of 59.9%. The viability at 72 h, 10 µM in series [1] is 72.5%.
The molecule `CC(C)(C)OC(=O)N1CCN(CC(=O)Nc2ccc(Oc3ccc4[nH]c(=O)ccc4c3)c(F)c2)CC1` had an inhibition at 10 µM in the series on NRK-49F of 57.4%. The viability at 72 h, 10 µM in series [1] is 85.6%.
Regarding `O=C(CN1CCN(C(=O)C2CC2)CC1)Nc1ccc(Oc2cc(=O)[nH]c3ccccc23)cc1`, in the series on NRK-49F, the inhibition at 10 µM was 78.3%. In addition, the viability at 72 h, 10 µM in series [1] worked out at 92.2%.
Turning to `CCNCC(=O)Nc1ccc(Sc2cc(=O)[nH]c3ccccc23)cc1`, the inhibition at 10 µM with NRK-49F amounted to 51.1%. In series [1], the viability at 72 h, 10 µM was 87.7%.
For `O=C(CNC1CCOCC1)Nc1ccc(Oc2cc(=O)[nH]c3ccccc23)cc1`, in the series with NRK-49F, the inhibition at 10 µM turned out to be 46%. The viability at 72 h, 10 µM in series [1] was 96%.
In turn, `CC(C)(C)N1CCN(CC(=O)Nc2ccc(Oc3ccc4ccc(=O)[nH]c4c3)c(F)c2)CC1` showed an inhibition at 10 µM in the series with NRK-49F of 67.7%. In addition, the viability at 72 h, 10 µM in series [1] is 89.8%.
In the case of `O=C(CN1CCCC1)Nc1ccc(Oc2cc(=O)[nH]c3ccccc23)c(F)c1`, in the series with NRK-49F, the inhibition at 10 µM is 49.5%. The viability at 72 h, 10 µM in series [1] came to 96.4%.
On to `CC1CCN(CC(=O)Nc2ccc(Sc3cc(=O)[nH]c4ccccc34)cc2)CC1`, for which 10 µM produced 28.6% inhibition with NRK-49F. For the same molecule, in series [1], the viability at 72 h, 10 µM was 116%.
Regarding `CN(C)C1CCN(CC(=O)Nc2ccc(Nc3cc(=O)[nH]c4ccccc34)cc2)CC1`, the inhibition at 10 µM in the series on NRK-49F amounted to 50.2%. Also, the viability at 72 h, 10 µM in series [1] turned out to be 83.5%.
`O=C(CNC1CCOCC1)Nc1ccc(Oc2cc(=O)[nH]c3ccccc23)c(F)c1`: testing at 10 µM in the series on NRK-49F gave an inhibition of 53.9%. Also, the viability at 72 h, 10 µM in series [1] was 90.8%.
For `CC1CCN(CC(=O)Nc2ccc(Oc3cc(=O)[nH]c4ccccc34)c(F)c2)CC1`, the inhibition at 10 µM with NRK-49F stood at 45.9%. Besides, the viability at 72 h, 10 µM in series [1] came to 105%.
In the series with NRK-49F, `CN1CCN(CC(=O)Nc2ccc(Oc3cc(=O)[nH]c4ccccc34)c(F)c2)CC1` gave an inhibition at 10 µM of 73.9%. In addition, the viability at 72 h, 10 µM in series [1] was determined as 99%.
In the series with NRK-49F, `CCNCC(=O)Nc1ccc(Oc2cc(=O)[nH]c3ccccc23)cc1` gave an inhibition at 10 µM of 25.4%. The viability at 72 h, 10 µM in series [1] is 89.2%.
In the case of `CCN1CCN(CC(=O)Nc2ccc(Oc3cc(=O)[nH]c4ccccc34)c(F)c2)CC1`, testing at 10 µM in the series on NRK-49F gave an inhibition of 49.1%. For the same molecule, the viability at 72 h, 10 µM in series [1] worked out at 89.6%.

The values are drawn from ChEMBL document CHEMBL4680254, “Design, synthesis and discovery of 2(1H)-quinolone derivatives for the treatment of pulmonary fibrosis through inhibition of TGF-β/smad dependent and independent pathway” (Eur J Med Chem, 2020).
